Experimental data reported in ChEMBL document CHEMBL4425129, “Exploring Basic Tail Modifications of Coumarin-Based Dual Acetylcholinesterase-Monoamine Oxidase B Inhibitors: Identification of Water-Soluble, Brain-Permeant Neuroprotective Multitarget Agents” (J Med Chem, 2016).
The source made the active and inactive calls. No cut-off for these calls is given here.

Key:
[1] = biological target: T1, Amine oxidase [flavin-containing] B (Homo sapiens, UniProt P27338); test: Inhibition of human recombinant MAOB expressed in microsomes of baculovirus-infected insect cell using kynuramine as substrate preincubated for 20 mins followed by protein addition measured after 30 mins by fluorescence assay
T1 sequence (P27338 whole entry): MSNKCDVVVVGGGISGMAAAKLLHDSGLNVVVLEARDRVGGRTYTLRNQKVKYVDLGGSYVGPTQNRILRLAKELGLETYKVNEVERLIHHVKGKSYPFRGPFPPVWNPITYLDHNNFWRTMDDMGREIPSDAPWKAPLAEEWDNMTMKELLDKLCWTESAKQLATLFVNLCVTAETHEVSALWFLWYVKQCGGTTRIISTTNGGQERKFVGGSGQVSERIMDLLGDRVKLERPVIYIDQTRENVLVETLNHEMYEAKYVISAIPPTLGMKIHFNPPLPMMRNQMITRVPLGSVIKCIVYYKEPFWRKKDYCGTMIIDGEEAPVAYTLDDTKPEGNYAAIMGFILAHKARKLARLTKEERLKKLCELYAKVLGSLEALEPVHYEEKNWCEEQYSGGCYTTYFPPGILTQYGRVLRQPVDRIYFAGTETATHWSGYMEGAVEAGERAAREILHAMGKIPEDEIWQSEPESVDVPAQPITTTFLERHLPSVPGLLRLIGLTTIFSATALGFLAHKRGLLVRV

Acetylcholinesterase [2] = biological target: T2, Acetylcholinesterase (Electrophorus electricus, UniProt O42275); test: Inhibition of electric eel AChE using acetylthiocholine iodide as substrate preincubated for 20 mins followed by substrate addition measured for 5 mins by spectrophotometric Ellman's method
[3] = biological target: T3, Amine oxidase [flavin-containing] A (Homo sapiens, UniProt P21397); test: Inhibition of human recombinant MAOA expressed in microsomes of baculovirus-infected insect cell at 10 uM using kynuramine as substrate preincubated for 20 mins followed by protein addition measured after 30 mins by fluorescence assay relative to control; settings: 0.5 h
T3 sequence (P21397 whole entry): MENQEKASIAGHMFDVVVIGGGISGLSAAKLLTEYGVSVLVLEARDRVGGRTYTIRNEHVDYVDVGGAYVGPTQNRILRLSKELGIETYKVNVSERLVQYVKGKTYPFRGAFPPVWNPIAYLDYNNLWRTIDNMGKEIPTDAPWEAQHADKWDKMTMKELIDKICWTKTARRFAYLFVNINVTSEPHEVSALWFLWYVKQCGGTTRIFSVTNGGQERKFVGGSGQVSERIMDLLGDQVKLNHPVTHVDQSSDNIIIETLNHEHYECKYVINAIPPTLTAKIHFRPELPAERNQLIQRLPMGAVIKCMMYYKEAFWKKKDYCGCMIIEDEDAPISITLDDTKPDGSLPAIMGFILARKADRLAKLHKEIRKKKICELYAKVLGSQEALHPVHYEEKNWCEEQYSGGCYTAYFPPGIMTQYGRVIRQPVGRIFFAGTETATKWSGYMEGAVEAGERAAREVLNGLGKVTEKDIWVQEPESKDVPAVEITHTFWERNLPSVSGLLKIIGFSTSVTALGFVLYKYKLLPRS
In short: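 Recombinant human MAO A (baculovirus-infected insect cell microsomes) with kynuramine substrate; inhibitor preincubated 20 min at 37 °C, enzyme then added and incubated 30 min more. Fluorescence at ex/em 320/400 nm. […] Triplicates, three independent experiments.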

[4] = biological target: Cholinesterase (Equus caballus) (UniProt P81908); test: Inhibition of equine serum BChE at 10 uM using butyrylthiocholine iodide as substrate preincubated for 20 mins followed by substrate addition measured for 5 mins by spectrophotometric Ellman's method relative to control
In short: (§1)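 BChE from equine serum (13 U/mg), Ellman spectrophotometric method run in 96-well format. Seven inhibitor concentrations, 10^-4 to 10^-10 M, each in triplicate. IC50 from non-linear regression of response against log(concentration). […] Mean of three independent experiments.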

SH-SY5Y [5] = test: Neuroprotective activity against rotenone-induced oxidative injury in human SH-SY5Y cells assessed as increase in cell viability at 1 uM after 24 hrs by MTT assay; assay type: functional, cell-based
In short: (§2)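 SH-SY5Y cells incubated 24 h with compound at 1 or 10 µM together with H2O2 300 µM, oligomycin-A 10 µM or rotenone 20 µM. Viability by MTT, as % of cells given neither insult nor compound. Triplicates, three repeats; mean ± SD; two-way ANOVA with Bonferroni post hoc test.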

SH-SY5Y [6] = test: Neuroprotective activity against oligomycin-A-induced oxidative injury in human SH-SY5Y cells assessed as increase in cell viability at 10 uM after 24 hrs by MTT assay; assay type: functional, cell-based; in short: as §2
SH-SY5Y [7] = test: Cytotoxicity against human SH-SY5Y cells assessed as inhibition of cell growth after 24 hrs by MTT assay; assay type: cell-based
In short: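 SH-SY5Y cells exposed 24 h at 37 °C to 0.1, 1, 5, 10 and 50 µM; viability read by MTT at 570 nm versus untreated cells. […] Means ± SD, n = 3.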

[8] = Kinetic aqueous solubility of the compound in Tris-HCl buffer at pH 7.4 by turbidimetric method; assay type: physicochemical; settings: for log(Kinetic_solubility): buffer
In short: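 DMSO stocks added in portions to 50 mM Tris-HCl pH 7.4 at room temperature. Light scattering read as UV absorbance increase at 580–780 nm; solubility from a bilinear fit of absorbance versus µL DMSO. Reported as logS (mol/L), mean ± SEM of three independent assays.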

SH-SY5Y [9] = test: Neuroprotective activity against H2O2-induced oxidative injury in human SH-SY5Y cells assessed as increase in cell viability at 1 to 10 uM after 24 hrs by MTT assay; assay type: functional, cell-based; in short: as §2
SH-SY5Y [10] = test: Neuroprotective activity against oligomycin-A-induced oxidative injury in human SH-SY5Y cells assessed as increase in cell viability at 1 uM after 24 hrs by MTT assay; assay type: functional, cell-based; in short: as §2
[11] = Efflux ratio of apparent permeability across basolateral to apical side over apical to basolateral side in MDCK2-MDR1 cells at 5 to 75 uM by UV-visible spectroscopic method; assay type: ADME, cell-based, Canis lupus familiaris; settings: dog, MDCK-MDR1
In short: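 Canine kidney MDCKII-MDR1 cells (retrovirally transfected with human MDR1 cDNA), cultured in DMEM and seeded at 100000 cells/cm2 on 0.4 µm-pore Transwell inserts. […] Apical-to-basolateral and basolateral-to-apical transport were measured, with compound quantified by UV-vis absorbance against PBS calibration curves (5–75 µM). ER = Papp BL-AP / Papp AP-BL. Triplicates, three experiments.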

[12] = Apparent permeability across basolateral to apical side in MDCK2-MDR1 cells at 5 to 75 uM by UV-visible spectroscopic method; assay type: ADME, cell-based, Canis lupus familiaris; settings: dog, MDCK-MDR1
In short: (§3)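 Acceptor concentrations measured by UV–visible spectroscopy against PBS calibration curves linear over 5–75 µM. Papp (cm/sec) = (VA/(area × time)) × ([drug]acceptor/[drug]initial). Triplicates, three experiments.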

[13] = Lipophilicity index, Log K of the compound at 1 mM by RP-HPLC method; assay type: physicochemical; settings: 1000 µM
SH-SY5Y [14] = test: Neuroprotective activity against rotenone-induced oxidative injury in human SH-SY5Y cells assessed as increase in cell viability at 10 uM after 24 hrs by MTT assay; assay type: functional, cell-based; in short: as §2
[15] = Apparent permeability across apical to basolateral side in MDCK2-MDR1 cells at 5 to 75 uM by UV-visible spectroscopic method; assay type: ADME, cell-based, Canis lupus familiaris; settings: dog, MDCK-MDR1; in short: as §3
[16] = biological target: T3, Amine oxidase [flavin-containing] A; test: Inhibition of human recombinant MAOA expressed in microsomes of baculovirus-infected insect cell using kynuramine as substrate preincubated for 20 mins followed by protein addition measured after 30 mins by fluorescence assay
In short: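 Recombinant human MAO A (baculovirus-infected insect cell microsomes) with kynuramine substrate; inhibitor preincubated 20 min at 37 °C, enzyme then added and incubated 30 min more. Fluorescence at ex/em 320/400 nm. Triplicates, three independent experiments.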

Cholinesterase = Cholinesterase (Equus caballus, UniProt P81908); test: Inhibition of equine serum BChE using butyrylthiocholine iodide as substrate preincubated for 20 mins followed by substrate addition measured for 5 mins by spectrophotometric Ellman's method; in short: as §1
Acetylcholinesterase [17] = biological target: T2, Acetylcholinesterase; test: Mixed-type inhibition of electric eel AChE using S-acetylthiocholine as substrate preincubated for 20 mins followed by substrate addition measured for 5 mins by Lineweaver-Burk plot method

T2 sequence (O42275 whole entry): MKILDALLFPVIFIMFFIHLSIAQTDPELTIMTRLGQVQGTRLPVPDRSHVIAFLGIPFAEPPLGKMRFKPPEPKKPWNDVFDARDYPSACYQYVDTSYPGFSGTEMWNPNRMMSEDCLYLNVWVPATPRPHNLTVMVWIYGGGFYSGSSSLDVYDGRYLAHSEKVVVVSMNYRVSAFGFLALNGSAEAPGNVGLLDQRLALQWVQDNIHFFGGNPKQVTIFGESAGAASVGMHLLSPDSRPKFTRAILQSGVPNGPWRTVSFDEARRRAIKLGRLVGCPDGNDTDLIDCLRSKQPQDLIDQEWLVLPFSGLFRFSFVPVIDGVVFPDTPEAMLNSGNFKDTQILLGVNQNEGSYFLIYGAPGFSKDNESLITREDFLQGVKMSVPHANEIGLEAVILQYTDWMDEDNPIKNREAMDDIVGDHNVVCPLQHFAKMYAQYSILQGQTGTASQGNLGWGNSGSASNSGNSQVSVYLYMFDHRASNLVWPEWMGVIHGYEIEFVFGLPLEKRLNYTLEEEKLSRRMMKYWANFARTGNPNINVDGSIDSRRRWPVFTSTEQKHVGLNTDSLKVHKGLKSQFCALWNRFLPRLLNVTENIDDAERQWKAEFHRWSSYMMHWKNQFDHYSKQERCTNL
Sequence of Cholinesterase (Equus caballus) (P81908 whole entry): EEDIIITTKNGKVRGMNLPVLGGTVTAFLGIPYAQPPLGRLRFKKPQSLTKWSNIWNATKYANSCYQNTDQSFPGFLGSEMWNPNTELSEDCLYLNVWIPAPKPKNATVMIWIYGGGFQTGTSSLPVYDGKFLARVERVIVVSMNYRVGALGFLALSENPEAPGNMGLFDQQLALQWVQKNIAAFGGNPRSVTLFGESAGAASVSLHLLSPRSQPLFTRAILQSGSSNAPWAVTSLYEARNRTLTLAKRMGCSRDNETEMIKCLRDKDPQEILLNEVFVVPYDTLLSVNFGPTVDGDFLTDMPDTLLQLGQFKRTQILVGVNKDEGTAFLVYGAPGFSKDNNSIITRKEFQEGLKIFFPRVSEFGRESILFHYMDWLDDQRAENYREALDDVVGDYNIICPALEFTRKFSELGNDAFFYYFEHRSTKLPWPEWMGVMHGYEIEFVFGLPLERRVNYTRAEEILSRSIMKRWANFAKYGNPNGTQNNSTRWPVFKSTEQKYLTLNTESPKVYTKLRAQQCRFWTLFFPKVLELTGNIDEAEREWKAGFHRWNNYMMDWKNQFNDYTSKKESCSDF
Sequence of Cholinesterase (P81908 whole entry): as above

Cc1c(C)c2ccc(OCC3CCN(Cc4ccc(Cl)cc4)CC3)cc2oc1=O
IC50 [1]: 614 nM
IC50 (Acetylcholinesterase [2]): 9570 nM
inhibition at 10 µM [3]: 37%
inhibition [4]: 19%

Cc1c(C)c2ccc(OCC3CCCN(C)C3)cc2oc1=O.Cl (racemic)
IC50 [1]: 137 nM
Activity (SH-SY5Y [5]): Active
Activity (SH-SY5Y [6]): inactive
IC50 (SH-SY5Y [7]): 30000 nM
log(Kinetic_solubility) [8]: -3.67
Activity (SH-SY5Y [9]): Active
Activity (SH-SY5Y [10]): inactive
efflux ratio at up to 75 µM [11]: 0.9
IC50 (Acetylcholinesterase [2]): 800 nM
Papp B→A at up to 75 µM [12]: 20.2 ×10⁻⁶ cm/s
log K [13]: 1.14
Activity (SH-SY5Y [14]): Active
Papp A→B at up to 75 µM [15]: 22.3 ×10⁻⁶ cm/s
inhibition [4]: 19%
IC50 [16]: 9330 nM

Cc1c(C)c2ccc(OCC3CCCN(Cc4cccc(Br)c4)C3)cc2oc1=O.Cl (racemic)
IC50 [1]: 110 nM
efflux ratio at up to 75 µM [11]: 2.56
IC50 (Acetylcholinesterase [2]): 1910 nM
Papp B→A at up to 75 µM [12]: 2.16 ×10⁻⁶ cm/s
Papp A→B at up to 75 µM [15]: 0.84 ×10⁻⁶ cm/s
IC50 [16]: 810 nM

Cc1c(C)c2ccc(OCC3CCCN(Cc4ccccc4)C3)cc2oc1=O.Cl (racemic)
IC50 (Cholinesterase): 3410 nM
IC50 (SH-SY5Y [7]): 44000 nM
solubility kinetic ([8]; Tris-HCl buffer, read-out: Kinetic_solubility): 119 µM
log(Kinetic_solubility) [8]: -3.92
efflux ratio at up to 75 µM [11]: 0.61
IC50 (Acetylcholinesterase [2]): 1030 nM
Ki (Acetylcholinesterase [17]): 1370 nM
Papp B→A at up to 75 µM [12]: 14.8 ×10⁻⁶ cm/s
log K [13]: 2.01
Papp A→B at up to 75 µM [15]: 24.3 ×10⁻⁶ cm/s
IC50 [16]: 2810 nM
